Assay results from ChEMBL document CHEMBL4020827, “Targeting Multiple Effector Pathways in Pancreatic Ductal Adenocarcinoma with a G-Quadruplex-Binding Small Molecule” (J Med Chem, 2018).
pIC50: −log10 of the molar value.

Tests used:
PANC-1 [1] = experiment: Effect on TEAD3 gene expression in human PANC1 cells at 400 nM after 24 hrs by RNA sequence analysis relative to control; assay type: functional
How it was run: (§1)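 RNA-seq: cells seeded overnight in 60 mm plates (PANC-1 0.35 x 10^6, MIA PaCa-2 1.5 x 10^6 cells/well), then exposed to 400 nM compound for 6 or 24 h against untreated controls. Cell lines mycoplasma-free by RNA-capture ELISA and STR-profiled. Differentially expressed genes called at FDR < 0.1.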

MIA PaCa-2 [2] = experiment: Effect on PCK2 gene expression in human MIAPaCa2 cells at 400 nM after 24 hrs by RNA sequence analysis relative to control; assay type: functional
PANC-1 [3] = experiment: Effect on CTBP1 gene expression in human PANC1 cells at 400 nM after 6 hrs by RNA sequence analysis relative to control; assay type: functional
How it was run: (§2)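 PANC-1 (0.35 x 10^6) or MIA PaCa-2 (1.5 x 10^6) cells seeded overnight in 60 mm plates, then exposed to 400 nM compound for 6 or 24 h; untreated cells as controls. Cells were mycoplasma-free and STR-certified. Differential expression by RNA-seq, called at FDR < 0.1.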

PANC-1 [4] = experiment: Effect on PIK3R3 gene expression in human PANC1 cells at 400 nM after 6 hrs by RNA sequence analysis relative to control; assay type: functional
PANC-1 [5] = experiment: Effect on SHC2 gene expression in human PANC1 cells at 400 nM after 6 hrs by RNA sequence analysis relative to control; assay type: functional; how it was run: as §1
PANC-1 [6] = experiment: Effect on GLI1 gene expression in human PANC1 cells at 400 nM after 6 hrs by RNA sequence analysis relative to control; assay type: functional; how it was run: as §2
Mus musculus = experiment: Hepatotoxicity in CD-1 nude mouse xenografted with human MIAPaCa2 cells at 15 mg/kg, iv administered twice weekly for 4 weeks by hematoxylin and eosin staining based assay; assay type: toxicity, organism-based; conditions: in vivo, 672 h
MIA PaCa-2 [7] = experiment: Effect on PAK1 gene expression in human MIAPaCa2 cells at 400 nM after 6 hrs by RNA sequence analysis relative to control; assay type: functional
PANC-1 [8] = experiment: Effect on PARD6A gene expression in human PANC1 cells at 400 nM after 6 hrs by RNA sequence analysis relative to control; assay type: functional
PANC-1 [9] = experiment: Effect on MAPK12 gene expression in human PANC1 cells at 400 nM after 6 hrs by RNA sequence analysis relative to control; assay type: functional
PANC-1 [10] = experiment: Effect on PFKFB4 gene expression in human PANC1 cells at 400 nM after 24 hrs by RNA sequence analysis relative to control; assay type: functional
MIA PaCa-2 [11] = experiment: Effect on IQSEC1 gene expression in human MIAPaCa2 cells at 400 nM after 6 hrs by RNA sequence analysis relative to control; assay type: functional; how it was run: as §2
MIA PaCa-2 [12] = experiment: Effect on SHC2 gene expression in human MIAPaCa2 cells at 400 nM after 6 hrs by RNA sequence analysis relative to control; assay type: functional; how it was run: as §1
MIA PaCa-2 [13] = experiment: Effect on PIK3R3 gene expression in human MIAPaCa2 cells at 400 nM after 6 hrs by RNA sequence analysis relative to control; assay type: functional
MIA PaCa-2 [14] = experiment: Effect on AKT1 gene expression in human MIAPaCa2 cells at 400 nM after 24 hrs by RNA sequence analysis relative to control; assay type: functional; how it was run: as §2
PANC-1 [15] = experiment: Effect on CBFA2T3 gene expression in human PANC1 cells at 400 nM after 24 hrs by RNA sequence analysis relative to control; assay type: functional; how it was run: as §2
PANC-1 [16] = experiment: Effect on GLI2 gene expression in human PANC1 cells at 400 nM after 24 hrs by RNA sequence analysis relative to control; assay type: functional; how it was run: as §2
MIA PaCa-2 [17] = experiment: Effect on PIK3R3 gene expression in human MIAPaCa2 cells at 400 nM after 24 hrs by RNA sequence analysis relative to control; assay type: functional
MIA PaCa-2 [18] = experiment: Effect on CBFA2T3 gene expression in human MIAPaCa2 cells at 400 nM after 6 hrs by RNA sequence analysis relative to control; assay type: functional; how it was run: as §2
MIA PaCa-2 [19] = experiment: Effect on mLST8 gene expression in human MIAPaCa2 cells at 400 nM after 6 hrs by RNA sequence analysis relative to control; assay type: functional; how it was run: as §1
PANC-1 [20] = experiment: Effect on ARF6 gene expression in human PANC1 cells at 400 nM after 24 hrs by RNA sequence analysis relative to control; assay type: functional; how it was run: as §2
PANC-1 [21] = experiment: Effect on TEAD2 gene expression in human PANC1 cells at 400 nM after 24 hrs by RNA sequence analysis relative to control; assay type: functional; how it was run: as §1
MIA PaCa-2 [22] = experiment: Effect on PFKL gene expression in human MIAPaCa2 cells at 400 nM after 24 hrs by RNA sequence analysis relative to control; assay type: functional
MIA PaCa-2 [23] = experiment: Antitumor activity against human MIAPaCa2 cells xenografted in CD-1 nude mouse assessed as change in tumor volume at 15 mg/kg, iv administered twice weekly for 4 weeks measured on day 29 relative to control; assay type: functional
How it was run: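 Female CD-1 nude mice (2-3 months, 20−25 g) given 5 x 10^6 MIA PaCa-2 cells subcutaneously in right flank with Matrigel; dosing began once tumors were established (approx. 13 days, mean 0.05 cm3). Eight mice/group, IV in saline twice weekly for 28 days (8 doses) against a saline group. Tumors measured by calliper (length × width × height × π/6), with body weight. Student's t test.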

[24] = Binding affinity to 5'-FAM/3'-TAMRA labeled BCL2 promoter G-quadruplex DNA (unknown origin) assessed as change in melting temperature at 1 uM by FRET assay
How it was run: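 FRET melting with FAM/TAMRA dual-labelled oligonucleotides at 400 nM, annealed at 95 °C for 10 min in 60 mM potassium cacodylate pH 7.4 and slowly cooled. Ligand final 1 μM; solution contains 50 mM K+. Fluorescence read every 0.5 °C over 30–100 °C with 30 s hold, excitation 450–495 nm and emission 515–545 nm. ΔTm from curve fitting, triplicate measurements.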

WI-38 = experiment: Growth inhibition of human WI38 cells after 96 hrs by SRB assay; assay type: cell-based; conditions: WI-38, 96 h
MIA PaCa-2 [25] = experiment: Effect on CTBP1 gene expression in human MIAPaCa2 cells at 400 nM after 24 hrs by RNA sequence analysis relative to control; assay type: functional; how it was run: as §2
MIA PaCa-2 [26] = experiment: Effect on IGF2 gene expression in human MIAPaCa2 cells at 400 nM after 6 hrs by RNA sequence analysis relative to control; assay type: functional; how it was run: as §2
MIA PaCa-2 [27] = experiment: Effect on CBFA2T3 gene expression in human MIAPaCa2 cells at 400 nM after 24 hrs by RNA sequence analysis relative to control; assay type: functional; how it was run: as §2
MIA PaCa-2 [28] = experiment: Effect on FASN gene expression in human MIAPaCa2 cells at 400 nM after 6 hrs by RNA sequence analysis relative to control; assay type: functional; how it was run: as §2
MIA PaCa-2 [29] = experiment: Effect on PFKFB4 gene expression in human MIAPaCa2 cells at 400 nM after 6 hrs by RNA sequence analysis relative to control; assay type: functional
PANC-1 [30] = experiment: Effect on FASN gene expression in human PANC1 cells at 400 nM after 24 hrs by RNA sequence analysis relative to control; assay type: functional; how it was run: as §2
MIA PaCa-2 [31] = experiment: Effect on CTBP1 gene expression in human MIAPaCa2 cells at 400 nM after 6 hrs by RNA sequence analysis relative to control; assay type: functional; how it was run: as §2

Structure (SMILES): O=C1c2ccc3c4c(c(NCCN5CCCC5)cc(c24)C(=O)N1CCCN1CCOCC1)C(=O)N(CCCN1CCOCC1)C3=O
- log2FC (PANC-1 [1]): 0.07
- log2FC (MIA PaCa-2 [2]): -0.82
- log2FC (PANC-1 [3]): -0.66
- log2FC (PANC-1 [4]): -0.16
- log2FC (PANC-1 [5]): -0.52
- log2FC (PANC-1 [6]): 0.03
- Activity (Mus musculus): Non-Toxic
- log2FC (MIA PaCa-2 [7]): -0.59
- log2FC (PANC-1 [8]): -0.63
- log2FC (PANC-1 [9]): -0.75
- log2FC (PANC-1 [10]): -0.74
- log2FC (MIA PaCa-2 [11]): -1.11
- log2FC (MIA PaCa-2 [12]): -0.83
- log2FC (MIA PaCa-2 [13]): -0.28
- log2FC (MIA PaCa-2 [14]): -0.98
- log2FC (PANC-1 [15]): -2.25
- log2FC (PANC-1 [16]): 0.38
- log2FC (MIA PaCa-2 [17]): -1.47
- log2FC (MIA PaCa-2 [18]): -2.74
- log2FC (MIA PaCa-2 [19]): -0.76
- log2FC (PANC-1 [20]): -0.69
- log2FC (PANC-1 [21]): 0.21
- log2FC (MIA PaCa-2 [22]): -1.18
- Activity (MIA PaCa-2 [23]): -73.3%
- ΔTm [24]: 13.3 °C
- pIC50 (WI-38): 5.92
- log2FC (MIA PaCa-2 [25]): -1.17
- log2FC (MIA PaCa-2 [26]): -2.72
- log2FC (MIA PaCa-2 [27]): -2.86
- log2FC (MIA PaCa-2 [28]): -0.06
- log2FC (MIA PaCa-2 [29]): -1.02
- log2FC (PANC-1 [30]): -0.7
- log2FC (MIA PaCa-2 [31]): -0.52
